Drawing on PubChem BioAssay AID493183 (Sanford-Burnham Center for Chemical Genomics, 2011), this text covers EC50 for seven compounds.

pEC50: −log10 of the molar value. The source made the active and inactive calls.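 How the source made its calls: active means mean EC50 below 10 µM; inactive means the rest.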

In general, pEC50 refers to the negative decadic logarithm of the EC50, by convention in mol/L. Broadly, the EC50 is the concentration giving half of the maximal effect.

Apelin receptor (Homo sapiens), sequence (P35414 whole entry, looked up, the tested form may be a part): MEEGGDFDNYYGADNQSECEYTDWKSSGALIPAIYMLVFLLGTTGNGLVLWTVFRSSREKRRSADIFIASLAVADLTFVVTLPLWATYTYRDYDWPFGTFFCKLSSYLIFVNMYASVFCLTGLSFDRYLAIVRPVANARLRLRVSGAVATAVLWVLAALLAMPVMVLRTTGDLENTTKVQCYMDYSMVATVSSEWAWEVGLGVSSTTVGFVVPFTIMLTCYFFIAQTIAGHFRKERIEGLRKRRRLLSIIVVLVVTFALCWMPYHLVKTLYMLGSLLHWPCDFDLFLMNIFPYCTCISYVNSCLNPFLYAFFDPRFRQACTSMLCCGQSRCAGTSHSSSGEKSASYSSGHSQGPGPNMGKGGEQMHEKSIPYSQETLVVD

The target of this test is Apelin receptor (Homo sapiens) (UniProt P35414). Nature of the test: apelin receptor activation by small molecules – cell-based, CHO-K1 AGTRL-1, PathHunter luminescence, set 4, SAR follow-up (AID 493183). The settings on record: CHO-K1 AGTRL-1 PathHunter beta-arrestin. The gist of the method: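 System: CHO-K1 APJ β-arrestin enzyme-fragment complementation cell line | Timing: Cells seeded overnight, compound exposure 90 min at 25 °C, detection 60 min | Technique: Luminescence from β-gal fragment complementation after adding detection reagent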
As to `CC1=CC(=O)C(C(C)C)=C/C1=N/OS(=O)(=O)c1cccnc1`, the pEC50 was 5.19.

With `Cc1cc(O)c(C(C)C)cc1NS(=O)(=O)c1ccccc1`, the EC50 was > 79 µM (inactive).

Turning to `CC1=CC(=O)C(C(C)C)=C/C1=N/OS(=O)(=O)c1ccc(C(C)(C)C)cc1`, the EC50 result was “inactive”. `COC(=O)c1cc(NS(=O)(=O)c2ccccc2)ccc1O`: the EC50 was > 79 µM (inactive). On the same count and under the same terms, the figure for `O=S(=O)(Nc1cc(Cl)c(O)c(Cl)c1)c1ccccc1` is > 79 µM (inactive).

As for `CC1=CC(=O)C(C(C)C)=C/C1=N/OS(=O)(=O)c1ccc(OC(F)(F)F)cc1`, the negative-log EC50 (pEC50) is 5.42. In the case of `CC1=CC(=O)C(C(C)C)=C/C1=N/OS(=O)(=O)c1ccc(C(F)(F)F)cc1`, the negative logarithm of the EC50 (pEC50) is 5.43.
